Compound activity from PubChem.
Rev-RRE block – HIV-1 Rev-RRE binding inhibitors, primary screen, biochemical, FRET, protein-RNA interaction | inhibition, % at 8 µM | AID 704, 2007 | hit rate 0.79% among 97,000 | P05866 | Rev peptide-RRE RNA binding;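 active = inhibition above the screen-wide mean plus 3 SD, cut at about 35% in these data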
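Test system – labelled RRE RNA duplex and labelled Rev peptide · Reagent – labelled Rev peptide · Doses – one concentration, 8 µM nominal · Incubation – 5 + 15 min at 25 °C · Signal – FRET fluorescence readout · Read-out basis – % inhibition of FRET ratio versus controls · Control set – DMSO wells as 0% and neomycin B wells as 100% inhibition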
EphB4 antag – EphB4-ephrin-B2 interaction antagonists, primary screen, biochemical, TNYL-RAW peptide probe, fluorescence polarization; EphB4 LBD / TNYL-RAW-Alexa532 peptide; hit rate 0.15% among 97,000; inhibition, % at 7 µM; AID 720, 2007;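 active = inhibition above the screen-wide mean inhibition plus 3 SD, cut at about 15% in these data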
S1P2 antag – human S1P2 receptor antagonists, primary screen, cell-based | Sphingosine 1-phosphate receptor 2 (Homo sapiens), O95136 | cell-based S1P2 antagonist assay, inhibition at 5 uM | inhibition, % at 5 µM | hit rate 0.21% among 97,000 | AID 736, 2007; in the data active = inhibition above about 45%;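 also: CRE beta-lactamase reporter cells expressing human S1P2 stimulated with S1P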
Target sequence (O95136 whole entry, looked up): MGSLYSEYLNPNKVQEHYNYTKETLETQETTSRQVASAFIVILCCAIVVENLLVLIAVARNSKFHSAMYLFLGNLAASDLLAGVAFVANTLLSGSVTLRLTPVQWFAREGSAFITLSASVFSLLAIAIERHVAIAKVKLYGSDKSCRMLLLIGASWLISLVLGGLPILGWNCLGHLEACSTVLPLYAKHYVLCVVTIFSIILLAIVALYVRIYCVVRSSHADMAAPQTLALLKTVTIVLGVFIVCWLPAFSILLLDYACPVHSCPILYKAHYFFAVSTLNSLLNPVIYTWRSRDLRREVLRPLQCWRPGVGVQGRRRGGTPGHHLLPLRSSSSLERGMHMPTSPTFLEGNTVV
GALR2 antag – GALR2 antagonists in receptor-expressing cells, primary screen; Galanin receptor type 2 (Homo sapiens), O43603; antagonist mode; inhibition, % at 4 µM; hit rate 0.39% among 140,000;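 also: cells stimulated with galanin 1-16 at roughly its EC80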
Target sequence (O43603 whole entry, looked up): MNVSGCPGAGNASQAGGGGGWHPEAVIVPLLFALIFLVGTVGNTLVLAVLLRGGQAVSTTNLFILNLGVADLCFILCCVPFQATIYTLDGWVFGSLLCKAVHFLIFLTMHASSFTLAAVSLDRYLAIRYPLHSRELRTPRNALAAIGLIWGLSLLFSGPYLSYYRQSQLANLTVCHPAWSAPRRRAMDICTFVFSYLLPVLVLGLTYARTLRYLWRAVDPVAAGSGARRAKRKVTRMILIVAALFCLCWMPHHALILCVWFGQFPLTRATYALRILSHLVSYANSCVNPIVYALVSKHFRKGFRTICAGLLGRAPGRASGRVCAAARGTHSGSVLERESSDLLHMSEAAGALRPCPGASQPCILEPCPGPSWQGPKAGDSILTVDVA
S1P2 agonist – S1P2 receptor agonists, primary screen, cell-based. Sphingosine 1-phosphate receptor 2 (Homo sapiens), O95136. S1P2-expressing cell line, agonist reporter read-out. hit rate 0.46% among 97,000. AID 729, 2007. activation, % at 4.5 µM; in the data active = activation above about 16%
GALR2 agonist – GALR2 receptor agonists, primary screen, cell-based; hit rate 0.48% among 140,000; AID 803, 2007; GALR2-expressing cells, agonist activation read-out; Galanin receptor type 2 (Homo sapiens), O43603; activation, % (test concentration not listed); in the data active = activation above about 5%, passing the limit was not always enough
GALR2 ant conf – GALR2 antagonists, retest of hits, confirmation, cell-based; shares compounds with GALR2 antag; GALR2-expressing cells, antagonist mode, inhibition; hit rate 60% among 480; inhibition, % at 4 µM;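 also: cells stimulated with galanin at about its EC80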
BLA inh counter – inhibitors of NFAT-driven beta-lactamase reporter, confirmation, counter-screen for GALR2 antagonist project, CHO NFAT-bla cells, FRET readout | shares compounds with GALR2 antag | thapsigargin-stimulated | inhibition, % at 4.2 µM | hit rate 36% among 480 | AID 867, 2007;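 active = inhibition above the mean inhibition across tested compounds plus 3 SD, cut at about 27% in these data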
Large screens that a line does not name were inactive (follow-up assays come after a bar, where shown). A selection: hits, their analogues and other compounds. The true share with any hit is near 1.8%. Rule as the data show it, unless noted: active = inhibition above about 27%; inactive = the rest.

NC(=O)CSCc1nc2ccccc2s1	GALR2 antag 31 | GALR2 ant conf inactive | BLA inh counter inactive
O=C1C=CC(O)(c2cc(=O)c3c(O)cc(O)cc3o2)C=C1	GALR2 antag 90 (no result: Rev-RRE block, EphB4 antag, S1P2 antag, S1P2 agonist) | GALR2 ant conf 83 | BLA inh counter 39
Oc1ccccc1N=Nc1nc(-c2ccccc2)c(-c2ccccc2)[nH]1	GALR2 antag 29 | GALR2 ant conf 34 | BLA inh counter inactive
CCN(CC)S(=O)(=O)c1ccc(Cl)c(NC(=O)COc2ccccc2[N+](=O)[O-])c1	none (no result: Rev-RRE block, EphB4 antag, S1P2 antag, S1P2 agonist)
CCOC(=O)COc1ccc(/C=C/[N+](=O)[O-])c(OCC(=O)OCC)c1	GALR2 antag 27 | GALR2 ant conf 31 | BLA inh counter inactive
COc1ccc(OC)c(NC(=O)CSc2ncnc3c2cnn3-c2ccccc2Cl)c1	S1P2 antag 81, GALR2 antag 31 | GALR2 ant conf 49 | BLA inh counter inactive
Cc1ccccc1-n1c(CSC(=N)N)nc2ccccc2c1=O	GALR2 antag 31 | GALR2 ant conf inactive | BLA inh counter inactive
CN1C(=O)c2cccc3c(Cl)ccc(c23)C1=O	none
O=C(CNC(=O)COc1ccccc1)NCc1ccccc1F	none (no result: Rev-RRE block, EphB4 antag, S1P2 antag, S1P2 agonist)
O=C(NCc1ccc(F)cc1)C(=O)NCC1OCCN1C(=O)c1cccs1 (centres undefined)	none (no result: Rev-RRE block, EphB4 antag, S1P2 antag, S1P2 agonist)
CC(=O)c1c(C)[nH]c(C(=O)COC(=O)c2cc(S(=O)(=O)N(C)c3ccccc3)ccc2Cl)c1C	GALR2 antag 28 (no result: Rev-RRE block, EphB4 antag, S1P2 antag, S1P2 agonist) | GALR2 ant conf inactive | BLA inh counter inactive
CC(C)(C)c1ccc(OCCNC(=O)c2ncn[nH]2)cc1	GALR2 antag 31 | GALR2 ant conf inactive | BLA inh counter inactive
O=C(Cn1ncc(Cl)c(Cl)c1=O)N1CCN(S(=O)(=O)c2ccc3ccccc3c2)CC1	GALR2 antag 29 (no result: Rev-RRE block, EphB4 antag, S1P2 antag, S1P2 agonist) | GALR2 ant conf 56 | BLA inh counter inactive
CN(C)S(=O)(=O)c1cccc(NC(=O)CCNC(=O)c2ccccc2Cl)c1	none (no result: Rev-RRE block, EphB4 antag, S1P2 antag, S1P2 agonist)
Cc1cc(C2C(C#N)=C(N)OC3=C2C(=O)CCC3)c(C)s1 (centres undefined)	none
CCOC(=O)CCC(NC(=O)CCCCCCCC(=O)NC(CCC(=O)OCC)C(=O)OCC)C(=O)OCC (centres undefined)	none (no result: Rev-RRE block, EphB4 antag, S1P2 antag, S1P2 agonist)
CC(C)[C@H](NS(=O)(=O)c1ccccc1)C(=O)OCC(=O)N1N=C(c2ccc(Cl)cc2)CC1c1ccco1 (some centres undefined)	none (no result: Rev-RRE block, EphB4 antag, S1P2 antag, S1P2 agonist)
Cc1ccc(S(=O)(=O)N2CCN(CC(=O)N(CC(C)C)c3c(N)n(CC(C)C)c(=O)[nH]c3=O)CC2)c(C)c1	none (no result: Rev-RRE block, EphB4 antag, S1P2 antag, S1P2 agonist)
CN1C(=O)/C(=C/c2ccccc2OCc2ccccc2)NC1=S	none (no result: Rev-RRE block, EphB4 antag, S1P2 antag, S1P2 agonist)
CCCOc1ncnc2c1[nH]c1ccccc12	GALR2 antag 29 | GALR2 ant conf 28 | BLA inh counter inactive
COC(=O)c1ccccc1NC(=O)c1cccc(NC(=O)c2ccc(Br)o2)c1C	none
Cn1c(-c2c(N)n(CCCc3ccccc3)c3nc4ccccc4nc23)nc2ccccc21	Rev-RRE block 45, S1P2 antag 75, GALR2 antag 38 | GALR2 ant conf 51 | BLA inh counter 55
CC(=O)OCc1c(C(F)(F)F)nn(C)c1SCc1ccc(Cl)cc1	none
O=C(C#Cc1ccccc1)c1cccc([N+](=O)[O-])c1	S1P2 antag 67, GALR2 antag 34 | GALR2 ant conf 72 | BLA inh counter 75
CC(=O)Oc1ccc2c(=O)c(Oc3ccccc3)coc2c1OC(C)=O	none (no result: Rev-RRE block, EphB4 antag, S1P2 antag, S1P2 agonist)
CCCn1c(C)nc2c(c1=O)c1nc3ccccc3nc1n2CCc1ccccc1	none
N=c1c(C(=O)NCc2ccco2)cc2c(=O)n3ccccc3nc2n1CC1CCCO1 (centres undefined)	none
COc1ccc2c(c1)[nH]c1c(N3CCN(Cc4ccc5c(c4)OCO5)CC3)ncnc12	S1P2 antag 87, GALR2 antag 38 | GALR2 ant conf 44 | BLA inh counter inactive
CCSc1nnc(NC(=O)C(CC)(C(F)(F)F)C(F)(F)F)s1	GALR2 antag 28 | GALR2 ant conf inactive | BLA inh counter inactive
Nc1nonc1C(=O)NCCNCc1cc(Br)ccc1OCc1ccccc1F	S1P2 antag 73, GALR2 antag 32 | GALR2 ant conf 33 | BLA inh counter 52
Cn1c(-c2c(N)n(CCc3ccccc3)c3nc4ccccc4nc23)nc2ccccc21	Rev-RRE block 44, S1P2 antag 59, GALR2 antag 36 | GALR2 ant conf 45 | BLA inh counter 54
COc1ccc(C(=O)N(NC(=O)Oc2ccccc2)C(C)(C)C)cc1	none (no result: Rev-RRE block, EphB4 antag, S1P2 antag, S1P2 agonist)
CCOc1ccc2[nH]c3c(N4CCN(c5ccccn5)CC4)ncnc3c2c1	none
O=c1cc(-c2ccccc2Cl)oc2cc(O)cc(O)c12	none (no result: Rev-RRE block, EphB4 antag, S1P2 antag, S1P2 agonist)
Cc1ccc2[nH]c3c(N4CCCCCC4)ncnc3c2c1	S1P2 antag 92, GALR2 antag 38 | GALR2 ant conf 42 | BLA inh counter inactive
N/C(=N\OC(=O)Oc1ccccc1)c1cccc([N+](=O)[O-])c1	none (no result: Rev-RRE block, EphB4 antag, S1P2 antag, S1P2 agonist)
N#CC1=C(N)Nc2nc3ccccc3n2C1c1ccc(Cl)cc1 (centres undefined)	GALR2 antag 32 (no result: Rev-RRE block, EphB4 antag, S1P2 antag, S1P2 agonist) | GALR2 ant conf 27 | BLA inh counter 46
CC(=O)c1ccc(NC(=O)c2cc3nc4c(c(C(F)(F)F)n3n2)CCCC4)cc1	GALR2 antag 31 | GALR2 ant conf inactive | BLA inh counter inactive
c1ccc(CN2CCN(c3ncnc4c3[nH]c3ccccc34)CC2)cc1	S1P2 antag 78, GALR2 antag 36 | GALR2 ant conf 40 | BLA inh counter inactive
COC(=O)c1ccc(CSc2nc3ccc(C)cc3[nH]2)o1	none
CCCCN(C)CCn1c(=S)[nH]c2ncccc2c1=O	GALR2 antag 32 | GALR2 ant conf inactive | BLA inh counter inactive
COc1ccc2[nH]c3c(NCc4ccco4)ncnc3c2c1	GALR2 antag 28 | GALR2 ant conf inactive | BLA inh counter inactive
O=C1OC(c2ccccc2)c2ccc3ccccc3c21 (centres undefined)	none (no result: Rev-RRE block, EphB4 antag, S1P2 antag, S1P2 agonist)
CC1(C)Cc2ccccc2C(N)=C1C#N	none
CCn1cc(/C=N/N=C2\CCC3C4CCc5cc(O)ccc5C4CC[C@]23C)c(C)n1 (some centres undefined)	none
COCCNC(=O)CCCn1c(=O)c2ccccc2n(CC(=O)NCCC2=CCCCC2)c1=O	none
N#Cc1c(N)n(CCOC(=O)c2cccc(Br)c2)c2nc3ccccc3nc12	none
Cn1c(NC(=O)c2ccc(F)c(F)c2)cc(=O)n(C)c1=O	GALR2 antag 28 (no result: Rev-RRE block, EphB4 antag, S1P2 antag, S1P2 agonist) | GALR2 ant conf inactive | BLA inh counter inactive
CCOC(=O)CSc1nc(C)cc(=O)[nH]1	GALR2 antag 32 | GALR2 ant conf inactive | BLA inh counter inactive
CCN1/C(=C/c2ccc3cc(C)ccc3[n+]2CC)Sc2ccccc21	GALR2 antag 46 (no result: Rev-RRE block, EphB4 antag, S1P2 antag, S1P2 agonist) | GALR2 ant conf 48 | BLA inh counter 49
